Measured values published in ChEMBL document CHEMBL5512625, “Design, synthesis, and biological evaluation of first-in-class indomethacin-based PROTACs degrading SARS-CoV-2 main protease and with broad-spectrum antiviral activity” (Eur J Med Chem, 2024).
The source made the active and inactive calls. No cut-off for these calls is given here.

What was measured:
Assay type in all cases: cell-based
[1] = target: T1, von Hippel-Lindau disease tumor suppressor-SARS-Cov-2 polyprotein (Severe acute respiratory syndrome coronavirus 2) (UniProt P40337+P0DTD1); assay: PROTAC activity at human VHL/FLAG-nsp4-tagged SARS CoV-2 MPro overexpressed in HEK293T cells assessed as protein degradation at 25 uM pretreated for 2 hrs followed by viral protein transfection measured after 24 hrs by Western blot analysis relative to control; conditions: time 26.0 hrs
T1 sequence (P40337 whole entry, looked up, other chains not shown): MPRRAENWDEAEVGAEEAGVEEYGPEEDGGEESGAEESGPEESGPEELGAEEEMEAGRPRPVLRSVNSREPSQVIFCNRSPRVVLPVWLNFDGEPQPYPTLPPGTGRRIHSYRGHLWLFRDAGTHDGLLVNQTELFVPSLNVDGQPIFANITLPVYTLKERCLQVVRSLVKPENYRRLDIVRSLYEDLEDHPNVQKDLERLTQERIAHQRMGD
Method in brief: (§1)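 293T cells pretreated 2 h with compound (1–25 µM) or 0.1% DMSO, then transfected with FLAG-nsp4-Mpro plasmid and kept 24 h with compound. Western blot for Mpro with β-actin loading control. Densitometry from 2–3 independent experiments; DC50 by nonlinear regression, plus % degradation at the top concentration.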

[2] = target: von Hippel-Lindau disease tumor suppressor-SARS-Cov-2 polyprotein (Severe acute respiratory syndrome coronavirus 2, UniProt P40337+P0DTD1); assay: (§2) PROTAC activity at human VHL/FLAG-nsp4-tagged SARS CoV-2 MPro overexpressed in HEK293T cells assessed as protein degradation pretreated for 2 hrs followed by viral protein transfection measured after 24 hrs by Western blot analysis; method in brief: as §1
von Hippel-Lindau disease tumor suppressor-SARS-Cov-2 polyprotein, sequence (P40337 whole entry, other chains not shown): as the sequence (P40337 whole entry, looked up, other chains not shown) above

[3] = target: T1, von Hippel-Lindau disease tumor suppressor-SARS-Cov-2 polyprotein (Severe acute respiratory syndrome coronavirus 2); assay: PROTAC activity at human VHL/FLAG-nsp4-tagged SARS CoV-2 MPro overexpressed in HEK293T cells assessed as protein degradation at 25 uM pretreated for 2 hrs followed by viral protein transfection measured after 24 hrs in presence of VH298 by Western blot analysis; conditions: time 26.0 hrs
Method in brief: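 293T cells pretreated with compound at 25 µM, with or without 50 µM VHL inhibitor VH298. Cells then transfected to express FLAG-nsp4-Mpro and collected 24 h post-transfection. Mpro detected by Western blot, β-actin as loading control.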

[4] = target: Replicase polyprotein 1ab (Severe acute respiratory syndrome coronavirus 2) (UniProt P0DTD1); assay: Effect on catalytic activity of FLAG-nsp4-tagged SARS CoV-2 MPro overexpressed in HEK293T cells pretreated for 2 hrs followed by viral protein transfection measured after 24 hrs by Western blot analysis; conditions: time 26.0 hrs
Method in brief: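 293T cells pretreated 2 h, then transfected with FLAG-nsp4-Mpro plasmid and kept 24 h with compound. Western blot with anti-Mpro antibody reads cleavage: release of ~34 kDa mature Mpro versus the uncleaved upper band.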

[5] = target: Replicase polyprotein 1ab (Severe acute respiratory syndrome coronavirus 2) (UniProt P0DTD1); assay: Effect on catalytic activity of FLAG-nsp4-tagged SARS CoV-2 MPro overexpressed in HEK293T cells by FRET assay
[6] = target: T1, von Hippel-Lindau disease tumor suppressor-SARS-Cov-2 polyprotein (Severe acute respiratory syndrome coronavirus 2); assay: PROTAC activity at human VHL/FLAG-nsp4-tagged SARS CoV-2 MPro overexpressed in HEK293T cells assessed as protein degradation at 25 uM pretreated for 2 hrs followed by viral protein transfection measured after 24 hrs by Western blot analysis; conditions: time 26.0 hrs; method in brief: as §1
[7] = target: T1, von Hippel-Lindau disease tumor suppressor-SARS-Cov-2 polyprotein (Severe acute respiratory syndrome coronavirus 2); assay: as §2; conditions: time 26.0 hrs; method in brief: as §1

For `COc1ccc2c(c1)c(CC(=O)N1CCN(CC(=O)N[C@H](C(=O)N3C[C@H](O)C[C@H]3C(=O)N[C@@H](C)c3ccc(-c4scnc4C)cc3)C(C)(C)C)CC1)c(C)n2C(=O)c1ccc(Cl)cc1`, the Activity [1] was 72%, the DC50 [2] was 7.3 µM and the Activity [3] was “inactive”. The Activity [4] was “inactive” and the Activity [5] was “inactive”.
For `COc1ccc2c(c1)c(CC(=O)NCCN1CCN(C(=O)CCC(=O)N[C@H](C(=O)N3C[C@@H](O)C[C@H]3C(=O)N[C@@H](C)c3ccc(-c4scnc4C)cc3)C(C)(C)C)CC1)c(C)n2C(=O)c1ccc(Cl)cc1`, the Activity [6] was “inactive”.
For `COc1ccc2c(c1)c(CC(=O)NCCCCCCC(=O)N[C@H](C(=O)N1C[C@H](O)C[C@H]1C(=O)N[C@@H](C)c1ccc(-c3scnc3C)cc1)C(C)(C)C)c(C)n2C(=O)c1ccc(Cl)cc1`, the Activity [7] was “Dose-Dependent Effect”, the Activity [4] was “inactive” and the Activity [5] was “inactive”.
For `COc1ccc2c(c1)c(CC(=O)NCCN1CCN(C(=O)CCC(=O)N[C@H](C(=O)N3C[C@H](O)C[C@H]3C(=O)N[C@@H](C)c3ccc(-c4scnc4C)cc3)C(C)(C)C)CC1)c(C)n2C(=O)c1ccc(Cl)cc1`, the Activity [1] was 67%, the DC50 [2] was 18.1 µM and the Activity [3] was “inactive”. For the same compound, the Activity [4] was “inactive” and the Activity [5] was “inactive”.
